Assay results from article PMC3390648 (The Journal of Biological Chemistry, 2012).
Ends that are not written are not given here.

Tests used:
[1] = biological target: T1, human primase (Homo sapiens, UniProt P49642+P49643); test: Fluorescence polarization; format: binding; settings: 25 °C, 25 mM HEPES, pH 7.2, 250 mM KCl, 1 mM TCEP, 30 nM fluorescein-labeled peptide, mean of three independent experiments
T1 sequence (P49643 1-462): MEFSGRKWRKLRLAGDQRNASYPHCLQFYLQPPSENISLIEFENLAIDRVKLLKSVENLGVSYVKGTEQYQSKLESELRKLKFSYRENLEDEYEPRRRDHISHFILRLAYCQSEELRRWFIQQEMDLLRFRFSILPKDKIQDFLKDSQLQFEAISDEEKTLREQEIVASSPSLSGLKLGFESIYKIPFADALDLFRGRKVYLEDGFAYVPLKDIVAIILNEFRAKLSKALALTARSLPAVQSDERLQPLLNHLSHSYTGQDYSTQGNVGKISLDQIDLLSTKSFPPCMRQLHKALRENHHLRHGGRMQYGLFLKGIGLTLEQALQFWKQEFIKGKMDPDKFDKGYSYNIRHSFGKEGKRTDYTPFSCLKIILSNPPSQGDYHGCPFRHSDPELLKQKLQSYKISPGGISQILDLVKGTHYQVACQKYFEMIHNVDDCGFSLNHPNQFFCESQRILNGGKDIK
T1 sequence (P49642 1-420 K72A/M73A partner): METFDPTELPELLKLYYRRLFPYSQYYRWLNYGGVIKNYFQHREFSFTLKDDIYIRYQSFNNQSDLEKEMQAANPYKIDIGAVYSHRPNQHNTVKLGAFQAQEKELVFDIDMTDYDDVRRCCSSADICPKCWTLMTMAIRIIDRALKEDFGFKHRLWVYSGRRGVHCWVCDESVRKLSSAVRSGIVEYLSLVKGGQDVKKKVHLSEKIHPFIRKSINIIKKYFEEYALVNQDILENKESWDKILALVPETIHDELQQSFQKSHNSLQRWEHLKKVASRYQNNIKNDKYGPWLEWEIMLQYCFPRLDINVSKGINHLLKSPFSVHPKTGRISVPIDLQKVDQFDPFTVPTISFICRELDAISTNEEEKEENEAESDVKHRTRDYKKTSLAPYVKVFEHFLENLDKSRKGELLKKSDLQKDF
Outline: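 Peptide was human pol α 1445–1462 (wild type or point mutant), synthesized with an N-terminal fluorescein. Human primase was His-Prim1(1–420; K72A/M73A) with Prim2(1–462), made in E. coli and purified by Co-NTA, heparin, TEV cleavage and gel filtration. Serial protein dilutions were read at λex 485/λem 520 nm, 200 flashes per well. Gain was set against fluorescein (35 mP). Curves were fitted by Monte Carlo fitting.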

[2] = tested on: yeast primase; test: GST pulldown with yeast primase; format: binding; settings: mutation to alanine of Phe1463
Outline: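 GST-Pol1 1453–1468, wild type or single alanine mutants, was expressed in E. coli BL21(DE3). An excess was bound to glutathione-Sepharose and washed in 25 mM HEPES pH 7.0, 250 mM KCl, 1% BSA, 0.1% NP-40, 1 mM TCEP. Beads were incubated with 20 μM yeast primase (Pri1(1–409)/Pri2(49–513)) for 2 h at 4 °C, then washed, ending with a BSA-free wash. Bound protein was read by SDS-PAGE with Coomassie staining.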

[3] = tested on: yeast primase; test: Binding of pol1 C-terminal peptide to yeast primase; settings: qualitative statement of abstract; method not given
[4] = tested on: Pri1-Pri2 primase; test: Analytical gel filtration, assembly with primase; format: binding, yeast; settings: Superdex 200 10/300 GL, 14 μM complex, 25 mM HEPES, pH 7.2, 250 mM KCl, 5% glycerol, 0.5 mM TCEP; equimolar, 4 °C, 30 min
Outline: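 Yeast primase Pri1(1–409)/His-Pri2(49–513) or the ΔCTD form Pri2(49–335), and Pol1 CTD(1263–1468)/His-Pol12(246–705), were expressed in E. coli Rosetta2(DE3). They were purified by Co-NTA, heparin, TEV tag cleavage and gel filtration. Equimolar partners were mixed for 30 min at 4 °C, and 100 μl was injected at 0.5 ml/min. Fractions were read by SDS-PAGE with Coomassie staining.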

[5] = tested on: Pol12; test: Immunoprecipitation and immunoblotting, Pol12; format: cell-based, Saccharomyces cerevisiae; settings: diploid yeast, anti-HA beads, native cell extracts, immunoblotting

With “F1455A (GYSEVNLSKLAAGCAVKS; also: fluorescein label, position not given here)” the level of binding [1] was “did not display a measurable level of binding”.

In the case of “F1463A (GRRYVDMTSIADFMLN; also: GST fusion, N-terminal)”, the “interaction with primase (abstract summary, in vitro)” value [2] is reported as “abrogates the interaction with the primase”.

With GRRYVDMTSIFDFMLN [pol1 peptide] the binding to primase [3] was “binds primase with high affinity”.

B1: CTD-Pol12: yeast Pol1 (1263–1468) with His-tagged Pol12 (246–705) (protein)
chain 1: NLQPLETTITDVERFKDTVTLELSCPSCDKRFPFGGIVSSNYYRVSYNGLQCKHCEQLFTPLQLTSQIEHSIRAHISLYYAGWLQCDDSTCGIVTRQVSVFGKRCLNDGCTGVMRYKYSDKQLYNQLLYFDSLFDCEKNKKQELKPIYLPDDLDYPKEQLTESSIKALTEQNRELMETGRSVVQKYLNDCGRRYVDMTSIFDFMLN
chain 2: KFRTMRQNLQEASDVLDDQIESFTKIIQNHYKLSPNDFADPTIQSQSEIYAVGRIVPDSPTYDKFLNPESLSLETSRMGGVGRRVRLDLSQVNELSFFLGQIVAFKGKNANGDYFTVNSILPLPYPNSPVSTSQELQEFQANLEGSSLKVIVTCGPYFANDNFSLELLQEFIDSINNEVKPHVLIMFGPFIDITHPLIASGKLPNFPQFKTQPKTLDELFLKLFTPILKTISPHIQTVLIPSTKDAISNHAAYPQASLIRKALQLPKRNFKCMANPSSFQINEIYFGCSNVDTFKDLKEVIKGGTTSSRYRLDRVSEHILQQRRYYPIFPGSIRTRIKPKDVSTKKETNDMESKEEKVYEHISGADLDVSYLGLTEFVGGFSPDIMIIPSELQHFARVVQNVVVINPGRFIRATGNRGSYAQITVQCPDLEDGKLTLVEGEEPVYLHNVWKRARVDLIAS
modifications: left off: His tag, end not stated, cleaved
With B1 the “complex formation with primase” value [4] was “eluted as a single peak”.

B2: Pol1: wild-type catalytic subunit of yeast pol α (protein)
chain: MSSKSEKLEKLRKLQAARNGTSIDDYEGDESDGDRIYDEIDEKEYRARKRQELLHDDFVVDDDGVGYVDRGVEEDWREVDNSSSDEDTGNLASKDSKRKKNIKREKDHQITDMLRTQHSKSTLLAHAKKSQKKSIPIDNFDDILGEFESGEVEKPNILLPSKLRENLNSSPTSEFKSSIKRVNGNDESSHDAGISKKVKIDPDSSTDKYLEIESSPLKLQSRKLRYANDVQDLLDDVENSPVVATKRQNVLQDTLLANPPSAQSLADEEDDEDSDEDIILKRRTMRSVTTTRRVNIDSRSNPSTSPFVTAPGTPIGIKGLTPSKSLQSNTDVATLAVNVKKEDVVDPETDTFQMFWLDYCEVNNTLILFGKVKLKDDNCVSAMVQINGLCRELFFLPREGKTPTDIHEEIIPLLMDKYGLDNIRAKPQKMKYSFELPDIPSESDYLKVLLPYQTPKSSRDTIPSDLSSDTFYHVFGGNSNIFESFVIQNRIMGPCWLDIKGADFNSIRNASHCAVEVSVDKPQNITPTTTKTMPNLRCLSLSIQTLMNPKENKQEIVSITLSAYRNISLDSPIPENIKPDDLCTLVRPPQSTSFPLGLAALAKQKLPGRVRLFNNEKAMLSCFCAMLKVEDPDVIIGHRLQNVYLDVLAHRMHDLNIPTFSSIGRRLRRTWPEKFGRGNSNMNHFFISDICSGRLICDIANEMGQSLTPKCQSWDLSEMYQVTCEKEHKPLDIDYQNPQYQNDVNSMTMALQENITNCMISAEVSYRIQLLTLTKQLTNLAGNAWAQTLGGTRAGRNEYILLHEFSRNGFIVPDKEGNRSRAQKQRQNEENADAPVNSKKAKYQGGLVFEPEKGLHKNYVLVMDFNSLYPSIIQEFNICFTTVDRNKEDIDELPSVPPSEVDQGVLPRLLANLVDRRREVKKVMKTETDPHKRVQCDIRQQALKLTANSMYGCLGYVNSRFYAKPLAMLVTNKGREILMNTRQLAESMNLLVVYGDTDSVMIDTGCDNYADAIKIGLGFKRLVNERYRLLEIDIDNVFKKLLLHAKKKYAALTVNLDKNGNGTTVLEVKGLDMKRREFCPLSRDVSIHVLNTILSDKDPEEALQEVYDYLEDIRIKVETNNIRIDKYKINMKLSKDPKAYPGGKNMPAVQVALRMRKAGRVVKAGSVITFVITKQDEIDNAADTPALSVAERAHALNEVMIKSNNLIPDPQYYLEKQIFAPVERLLERIDSFNVVRLSEALGLDSKKYFRREGGNNNGEDINNLQPLETTITDVERFKDTVTLELSCPSCDKRFPFGGIVSSNYYRVSYNGLQCKHCEQLFTPLQLTSQIEHSIRAHISLYYAGWLQCDDSTCGIVTRQVSVFGKRCLNDGCTGVMRYKYSDKQLYNQLLYFDSLFDCEKNKKQELKPIYLPDDLDYPKEQLTESSIKALTEQNRELMETGRSVVQKYLNDCGRRYVDMTSIFDFMLN
modifications: left off: 6HA, end not stated, kept
For B2, the “association with Pol12” value [5] was “all associated equally well with Pol12”.
